Most compounds without a hit are left out; they make up all but 6.4% or so of the library.
NR3A LBD binder = modulates the human NR3A ligand-binding domain | NR3A LBD differential scanning fluorimetry, Tm shift; 0% = protein alone, 100% = glycine-bound protein | Tm shift relative to glycine control, % at 25 µM | 340,000 compounds, 2.5% hits | AID 1259313;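 active = melting temperature shift of at least 10% of the positive control shift, at one fixed dose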
Tb MetRS inh = Trypanosoma brucei MetRS inhibition | purified T. brucei MetRS, ATP depletion, Kinase-Glo luminescence | inhibition, % at 11.9 µM | 360,000 compounds, 0.4% hits | AID 624268;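 active = inhibition above a per-plate cutoff of the control wells' mean inhibition plus 3 SD, cut at about 5.5% in these data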;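 note: 0% = DMSO wells median and 100% = median of wells with control inhibitor compound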
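System: purified T. brucei MetRS enzyme / Detection: Kinase-Glo luciferase luminescence reporting remaining unconsumed ATP / Medium: HEPES buffer with MgCl2, KCl, DTT, spermine, BSA, pyrophosphatase / Replication: singlicate, one well per compound / Evaluation: percent inhibition relative to median high and low control wells / Schedule: 2 h aminoacylation at 25 °C after 15 min preincubation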
CHOP inh = blocks CHOP induction under ER stress. inhibition, % at 10 µM. AID 2732. 220,000 compounds, 3.8% hits. CHO-K1 CHOP-promoter luciferase, tunicamycin-induced, 15-18 h;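 active = compounds that reduced the stress-induced luciferase reporter signal by more than about 70% of percent inhibition, limit read from the data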;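 note: 0% = tunicamycin plus vehicle and 100% = wells without tunicamycin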
EBV gp42 block = blocks Epstein-Barr virus glycoprotein 42 binding | inhibition, % (tested at 21.74 µM) | Q1HVG2 | 220,000 compounds, 0.42% hits | AID 1085 | Fluorescence polarization binding assay, mP read-out; in the data active = inhibition above about 50%
Target sequence (Q1HVG2 whole entry, looked up): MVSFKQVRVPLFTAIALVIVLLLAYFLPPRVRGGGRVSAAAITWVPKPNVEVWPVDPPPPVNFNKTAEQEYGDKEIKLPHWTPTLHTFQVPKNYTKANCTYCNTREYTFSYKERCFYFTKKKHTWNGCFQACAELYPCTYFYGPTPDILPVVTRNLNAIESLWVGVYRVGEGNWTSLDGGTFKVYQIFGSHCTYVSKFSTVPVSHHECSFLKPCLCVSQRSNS
WT yeast gro inh = growth inhibition of WT yeast, mitochondrial fusion screen; mitochondrial fusion phenotypic screen, WT strain; inhibition, % at 10 µM; 190,000 compounds, 2.1% hits; AID 1362; in the data active = inhibition above about 58%; tested in S. cerevisiae
MPTP inh = permeability transition pore inhibition. isolated mouse mitochondria, Ca2+ swelling absorbance, 30 min. inhibition, % at 10 µM. 360,000 compounds, 1.4% hits. AID 602449;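 active = inhibition of 50% or more, scaled per plate between neutral and stimulator controls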;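 note: 0% = DMSO wells given calcium and 100% = 1 mM EGTA wells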
* hit, by the source's call; / = no result shown.

SMILES	NR3A LBD binder	Tb MetRS inh	CHOP inh	EBV gp42 block	WT yeast gro inh	MPTP inh
Cc1cc(NC(=O)c2ccc3c(c2)OCCO3)ccc1NC(=O)c1cc2ccccc2o1	15*	0	24	-10	8	1
Cc1cc(NC(=O)CCCSc2nc(-c3ccco3)cc(C(F)(F)F)n2)no1	1	-2	88*	-3	-3	1
CC1=NN(c2ccccc2)C(=O)/C1=C/c1cccs1	2	0	2	-12	-4	21
O=c1[nH]c(CN2CCc3ccccc32)nc2scc(-c3cccs3)c12	-2	0	88*	-22	-10	3
CCN(C(=O)COc1ccc(C)cc1OC)c1cccc2ccccc12	-1	0	/	/	/	1
COc1ccccc1[C@]1(C)ON(c2ccccc2C(F)(F)F)C1=O	1	0	/	/	/	1
CC1=Nc2ccc(C)cc2/C1=C/c1c(N)n2c(S(=O)(=O)C(C)C)nsc2nc1=O	18*	2	-15	8	2	8
O=C(c1cccc(C(F)(F)F)c1)C1CCCN(C(=O)CN2CCOC2=O)C1 (stereo not drawn)	11*	0	/	/	/	1
COc1cc2c(cc1O)C(CSC)Cc1cc3c(cc1N(C)CC2)OCO3 (stereo not drawn)	/	0	/	/	/	2
Nc1nonc1-n1nnc(C(=O)N/N=C/c2ccc(OCc3ccccc3)cc2)c1CNc1ccccc1	31*	0	/	/	/	4
CCCc1nc2oc3c(OC)ncnc3c2c2c1COC(C)(C)C2	0	-1	82*	-5	-13	0
O=c1c(Cc2ccc(F)cc2)c(O)ccn1Cc1ccc(F)cc1	0	0	8	0	-9	-1
O/N=C/c1nc2cc(Cl)ccc2o1	-1	1	-14	10	-5	4
COc1ccccc1[C@H]1C(c2cccc(C)c2)=NN(c2ccccc2)[C@@H]1CO	-6	-3	/	/	/	0
O=C(Nc1nccs1)c1c(O)c2c([nH]c1=O)CCCC2	1	0	-15	-16	/	1
CC(C)C(=O)Nc1cccc2nsnc12	0	0	21	-13	-53	0
COc1ccc(S(=O)(=O)N[C@@H](C)C(=O)OCC(=O)Nc2cc3oc4ccccc4c3cc2OC)cc1	25*	0	-16	-9	12	2
N#C/C=C/N1CCN(C(=O)c2ccco2)CC1	0	0	/	/	/	0
O=C(Nc1ccc(NC(=O)c2ccco2)c(Cl)c1)c1ccc2c(c1)OCCO2	31*	0	13	5	/	0
O=C(Nc1ccccc1)Nc1ccc(NC(=O)c2ccccc2O)cc1	42*	0	/	/	/	1
COc1ccccc1C(=O)Nc1sc2c(c1C(N)=O)CCCC2	35*	1	/	/	/	-2
COc1ccc(NC(=O)C2=Cc3ccccc3OC2)cc1	-5	0	23	6	-5	-1
Nc1c(C(=O)NCc2ccccc2)c2nc3ccccc3nc2n1-c1ccc2c(c1)OCO2	0	0	79*	-1	-14	1
CS(=O)(=O)N(Cc1ccc(C(=O)NN=C2CCCC2)cc1)c1ccccc1	-1	0	17	-10	-13	0
C/C(=N\NC(=O)C(c1ccncc1)N1CCOCC1)c1ccc(Br)cc1 (stereo not drawn)	-1	-1	8	-19	-9	-1
SMILES	NR3A LBD binder	Tb MetRS inh	CHOP inh	EBV gp42 block	WT yeast gro inh	MPTP inh
COCCNC(=O)CC(NS(=O)(=O)c1ccc(C)cc1)c1ccco1 (stereo not drawn)	6	-1	-3	13	73*	-4
CC(C)(C)c1ccc(OCC(O)CS(=O)(=O)c2ccccn2)cc1 (stereo not drawn)	-2	0	55	-5	15	-2
COc1ccccc1C(=O)O/N=C(\N)c1ccccc1Cl	0	0	24	-10	-10	0
COc1cccc(NC(=O)Cn2nnc(C(=O)Nc3cc(Cl)ccc3OC)c2N)c1	25*	1	/	/	/	0
Oc1ccc(-c2nc3ccc4ccccc4c3c3c2CCC3)cc1O	13*	-1	34	8	6	6
CCC(c1nnc(SCC(=O)NCCc2ccc(OC)c(OC)c2)n1Cc1ccccc1)N(C)C (stereo not drawn)	-1	0	10	-5	1	-2
Cc1sc2ncnc(OCC(=O)N3CCN(C(=O)c4ccco4)CC3)c2c1C	0	1	1	-11	-26	-2
Cc1ccc(N2C(=O)c3ccccc3C2=O)cc1Cl	12*	-2	-57	5	6	-1

Source: PubChem (several laboratories)
